Measured values published in ChEMBL document CHEMBL1909531, “Mitochondrial respiration inhibitors suppress protein translation and hypoxic signaling via the hyperphosphorylation and inactivation of translation initiation factor eIF2α and elongation factor eEF2” (J Nat Prod, 2011).
Activity calls are given as the source filed them. The calls are words filed in the database; no cut-off is given here.

Tests used:
[1] = target: T1, Hypoxia inducible factors; HIF-1-alpha, HIF-2-alpha (Homo sapiens, UniProt Q16665+Q99814); assay: Inhibition of HIF1-mediated induction of secreted VEGF protein in hypoxia-stimulated human T47D cells at 0.3 uM after 16 hrs by ELISA; type: cell-based
[2] = target: T1, Hypoxia inducible factors; HIF-1-alpha, HIF-2-alpha; assay: Inhibition of hypoxia-induced HIF1 activation in human T47D cells after 16 hrs by HRE3-TK-luciferase reporter gene assay; type: cell-based
Summary of the method: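 T47D cells carrying the pHRE3-TK-Luc reporter, grown in DMEM/F12 with 10% FBS; HIF-1 induced by hypoxia (1% O2). Activity reported as % inhibition of the induced control, calculated as [1 − (treated/control)] × 100.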

MDA-MB-231 = assay: Reduction in ATP level in human MDA-MB-231 cells after 72 hrs by HPLC-UV analysis; type: functional, cell-based
Summary of the method: (§1)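 5 × 10^5 cells per well seeded in DMEM/F12 with 10% FBS. After 24 h, half the medium replaced with serum-free DMEM/F12 containing compound. After exposure, cells washed in cold DPBS and extracted with cold 0.4 M perchloric acid, then neutralized with K2CO3. ATP quantified by reversed-phase C18 HPLC-UV using 50 mM potassium phosphate pH 6.0/MeOH at 0.7 mL/min.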

PC-3 = assay: Antiproliferative activity against human PC3 cells assessed as cell viability by SRB assay; type: functional, cell-based
Summary of the method: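 Cells grown in DMEM/F12 with 10% FBS, penicillin and streptomycin; 96-well viability assay, 2-day or 6-day exposure, with medium (5% FBS) and compound renewed after 3 days in the 6-day study. Read by optical density; % inhibition = [1 − (ODtreated/ODcontrol)] × 100 versus medium control.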

T47D [3] = assay: Inhibition of cellular respiration in human T47D cells at 0.3 uM by oxygen consumption assay in presence of complex 3 substrate antimycin A; type: functional, cell-based
T47D [4] = assay: Antiproliferative activity against human T47D cells assessed as cell viability at 1 uM after 72 hrs by SRB assay; type: functional; details: read-out: Activity
Summary of the method: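 T47D cells treated for 72 h in parallel with the HPLC ATP time course; viability measured by sulforhodamine B, in which cells are fixed directly in the wells without aspiration or washing, so loosely attached cells are kept.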

T47D [5] = assay: Inhibition of HIF1beta protein accumulation under hypoxic condition in human T47D cells at 3 uM after 4 hrs by Western blot analysis; type: functional, cell-based
T47D [6] = assay: Reduction in ATP level in human T47D cells after 72 hrs by HPLC-UV analysis; type: functional, cell-based; summary of the method: as §1
[7] = target: Serine/threonine-protein kinase mTOR (Homo sapiens) (UniProt P42345); assay: Inhibition of mTOR-mediated 4E-BP1 phosphorylation on Thr 37/46 in human MDA-MB-231 cells at 1 to 10 uM after 30 mins by Western blotting; type: cell-based
T47D [8] = assay: Inhibition of cellular respiration in human T47D cells at 0.3 uM in presence of complex 4 substrate TMPD/ascorbate; type: functional, cell-based
T47D [9] = assay: Inhibition of cellular respiration in human T47D cells at 0.3 uM by oxygen consumption assay in presence of complex 1 substrate malate and pyruvate; type: functional, cell-based
Summary of the method: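 Permeabilized T47D cells, oxygen consumption measured by Clark-type electrode. Complex I respiration started with malate plus pyruvate; succinate added as complex II substrate.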

[10] = target: Serine/threonine-protein kinase mTOR (Homo sapiens) (UniProt P42345); assay: Inhibition of mTOR in human MDA-MB-231 cells assessed as eIF2alpha hyperphosphorylation on Ser 51 at 1 to 10 uM after 30 mins by Western blotting; type: cell-based
Summary of the method: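 Cells seeded at 0.8 × 10^6 per well, exposed 30 min at 37 °C, 5% CO2, in DMEM/F12 with 5% FBS. Lysed in modified RIPA (pH 7.6) with protease and phosphatase inhibitors; 40 µg protein run on 4–20% gels, nitrocellulose transfer. Phospho-specific and total eIF2α/eEF2 primaries at 1:1,000, HRP anti-rabbit at 1:2000, chemiluminescence on film.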

## CC(C)CC(=O)O[C@@H]1CC[C@]2(C)[C@H]3CC[C@]45C[C@]4(CC[C@@H]5[C@@H]4C[C@H]([C@@H]5OC5(C)C)OC4O)[C@]3(C)[C@H](O)C[C@H]2C1(C)C (some centres not stated) [SKIMMIAREPIN A]
[1]
  inhibition: Active
[2]
  IC50: 63 nM
MDA-MB-231
  Activity: Dose-dependent effect
PC-3
  Activity: Active
T47D [3]
  inhibition: inactive
T47D [4]
  viability at 1 µM: 50%
T47D [5]
  inhibition: inactive
T47D [6]
  Activity: Dose-dependent effect
[7]
  inhibition: inactive
T47D [8]
  inhibition: inactive
T47D [9]
  inhibition: Active
[10]
  Activity: Dose-dependent effect
